Laboratory results reported in ChEMBL document CHEMBL1147432, “Rational design of azepane-glycoside antibiotics targeting the bacterial ribosome” (Bioorg Med Chem Lett, 2004).
In brackets after ≈: the same amount, converted by molar mass.

Legend:
Escherichia coli = experiment: Antibacterial activity against Escherichia coli (Strain ATCC 25922); assay type: functional
Staphylococcus aureus [1] = experiment: Compound was tested for bacterial translation inhibition (in vitro) using transcription-translation assay; assay type: functional
Outline: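 Coupled in vitro transcription–translation assay; IC50 from dose–response curves averaged over six independent experiments, error bars ±1σ.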

Nucleic Acid = experiment: Compound was tested for binding to the bacterial decoding-site RNA target using an RNA fluorescence assay; assay type: nucleic-acid assay
Outline: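 Fluorescence assay on a model decoding-site oligonucleotide, reporting ligand-induced flipping out of adenines A1492 and A1493; binding curve averaged from two titrations and fitted to a single-site model to give IC50.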

Staphylococcus aureus [2] = experiment: Antibacterial activity against Staphylococcus aureus (ATCC-25923); assay type: functional
[3] = Cytotoxic concentration against proliferation of eukaryotic cells; assay type: functional

Row | MIC (Escherichia coli) | IC50 (Staphylococcus aureus [1]) | IC50 (Nucleic Acid) | MIC (Staphylococcus aureus [2]) | Compound | CC50 [3]
1 | > 64 µg/mL | 75 µM | > 250 µM | > 64 µg/mL | CN1CC[C@H](N)[C@@H](O[C@H]2O[C@H](CN)[C@@H](O)[C@H](O)[C@H]2N)C[C@@H]1CO | –
2 | > 64 µg/mL | 170 µM | > 250 µM | > 64 µg/mL | NC[C@H]1C[C@H](O[C@H]2O[C@H](CN)[C@@H](O)[C@H](O)[C@H]2N)[C@@H](N)CCN1 | –
3 | > 64 µg/mL | 180 µM | 80 µM | > 64 µg/mL | NC[C@H]1O[C@H](O[C@@H]2C[C@@H](CO)NCC[C@H]2N)[C@H](N)[C@@H](O)[C@@H]1O | –
4 | > 64 µg/mL | 6.4 µM | 12 µM | 32 µg/mL (≈ 99.9 µM) | NC[C@H]1O[C@H](O[C@@H]2C[C@H](CO)NCC[C@H]2N)[C@H](N)[C@@H](O)[C@@H]1O | > 320 µM

More lines, now with the values behind:

Row | Compound | MIC (Escherichia coli) | IC50 (Staphylococcus aureus [1]) | IC50 (Nucleic Acid) | MIC (Staphylococcus aureus [2]) | CC50 [3]
5 | NC[C@H]1O[C@H](O[C@@H]2CCN[C@H](CO)C[C@H]2N)[C@H](N)[C@@H](O)[C@@H]1O | > 64 µg/mL | 47 µM | > 250 µM | > 64 µg/mL | –
6 | NC[C@H]1O[C@H](O[C@H]2C[C@@H]3COC(=O)N3CC[C@@H]2N)[C@H](N)[C@@H](O)[C@@H]1O | > 64 µg/mL | > 1000 µM | > 250 µM | > 64 µg/mL | –
7 | NC[C@H]1O[C@H](O[C@H]2C[C@H](CCl)NCC[C@@H]2N)[C@H](N)[C@@H](O)[C@@H]1O | > 64 µg/mL | 82 µM | > 250 µM | > 64 µg/mL | –
8 | N[C@H]1[C@@H](O[C@H]2C[C@H](CO)NCC[C@@H]2N)O[C@H](CO)[C@@H](O)[C@@H]1O | > 64 µg/mL | 110 µM | > 250 µM | > 64 µg/mL | –
9 | NC[C@H]1O[C@H](O[C@H]2CCN[C@@H](CO)C[C@@H]2N)[C@H](N)[C@@H](O)[C@@H]1O | > 64 µg/mL | 370 µM | > 250 µM | > 64 µg/mL | –
10 | NC[C@H]1O[C@H](O[C@@H]2CCN[C@@H](CO)C[C@H]2N)[C@H](N)[C@@H](O)[C@@H]1O | > 64 µg/mL | 230 µM | > 250 µM | > 64 µg/mL | –
11 | NC[C@H]1O[C@H](O[C@H]2C[C@H](CO)NCC[C@@H]2N)[C@H](N)[C@@H](OCc2ccccc2)[C@@H]1OCc1ccccc1 | > 64 µg/mL | > 1000 µM | > 250 µM | > 64 µg/mL | –
12 | NC[C@H]1O[C@H](O[C@H]2C[C@H](CO)NCC[C@@H]2N)[C@H](N)[C@@H](O)[C@@H]1O | > 64 µg/mL | 5.7 µM | 11 µM | 64 µg/mL (≈ 200 µM) | > 320 µM
13 | NC[C@H]1O[C@H](O[C@H]2CCN[C@H](CO)C[C@@H]2N)[C@H](N)[C@@H](O)[C@@H]1O | > 64 µg/mL | 39 µM | > 250 µM | > 64 µg/mL | –
